The nature of series [1]: Half life was reported. The class given is ADME. Summed up: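 Hydrolysis of the chloroethyl mustard groups was measured in phosphate buffer, pH 7.4, at 37 °C. Products were separated by HPLC on a 25 cm ODS column. t1/2 was calculated with a standard kinetic program. The method was not applied to bromo, iodo or mesyl mustards.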
Series [2] concerns LoVo. Put plainly: Cytotoxicity against colorectal tumor cell line LoVo 1 hour after incubation. The class given is functional, cell-based. As to conditions: Homo sapiens. The procedure, abridged:
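LoVo colorectal cells (2.5 × 10^3/well) were exposed to a range of prodrug or parent drug concentrations for 1 h, then washed. The cells were grown a further 3 days at 37 °C, fixed, and stained with sulforhodamine B to measure cellular protein. Treated wells were compared with untreated controls to give IC50. The ratio is prodrug IC50 over drug IC50.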

Series [3] concerns the target T1, Carboxypeptidase G2 (Pseudomonas aeruginosa (strain ATCC 15692 / PAO1 / 1C / PRS 101 / LMG12228)) (UniProt Q9I056).
T1 sequence (whole entry): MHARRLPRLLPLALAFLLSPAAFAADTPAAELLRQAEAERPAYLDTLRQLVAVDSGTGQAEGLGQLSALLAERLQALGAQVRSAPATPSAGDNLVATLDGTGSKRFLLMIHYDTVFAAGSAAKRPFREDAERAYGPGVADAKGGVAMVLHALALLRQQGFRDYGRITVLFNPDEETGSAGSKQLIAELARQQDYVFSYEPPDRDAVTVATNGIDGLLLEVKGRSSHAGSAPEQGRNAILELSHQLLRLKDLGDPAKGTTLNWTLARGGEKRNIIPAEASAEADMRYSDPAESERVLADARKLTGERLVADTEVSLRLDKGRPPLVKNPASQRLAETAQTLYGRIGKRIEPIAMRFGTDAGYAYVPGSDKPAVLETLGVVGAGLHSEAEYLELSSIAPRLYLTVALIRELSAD
Put plainly: (§1) Ability to act as substrate for Carboxypeptidase G2; unstable. The procedure, abridged: (§2)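 CPG2 cleavage of the glutamate oxycarbonyl/carbamoyl bond was followed spectrophotometrically. Prodrug and drug were scanned at 200–350 nm, and the wavelength of maximal absorbance difference was chosen. Initial rates of conversion were measured over a range of prodrug and CPG2 concentrations. KM and Vmax came from Michaelis–Menten fits. kcat was Vmax divided by the CPG2 concentration in the reaction.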

The target in series [4] is T1, Carboxypeptidase G2 (Pseudomonas aeruginosa (strain ATCC 15692 / PAO1 / 1C / PRS 101 / LMG12228)). Put plainly: Ratio of kcat/Km for carboxypeptidase G2; unstable. Summed up: as §2
Series [5] shares this target. Briefly: (§3) Ability to act as substrate for Carboxypeptidase G2; Not substrate. Summed up:
as §2

Series [6] has the same target. Briefly: Ratio of kcat/Km for carboxypeptidase G2; Not substrate. Summed up:
as §2

Series [7] has the same target. Put plainly: (§4) Ability to act as substrate for Carboxypeptidase G2. The procedure, abridged: as §2
Series [8] has the same target. Briefly: Ratio of kcat/Km for carboxypeptidase G2 activity. The procedure, abridged: as §2
Substrate in series [9]: O=C(O)CC[C@H](NC(=O)Oc1ccc(N(CCBr)CCBr)c(F)c1)C(=O)O
Described as §3. Summed up:
as §2

Substrate in series [10]: O=C(O)CC[C@H](NC(=O)Oc1ccc(N(CCI)CCI)c(F)c1)C(=O)O
Described as §3. Summed up: as §2

Substrate in series [11]: O=C(O)CC[C@H](NC(=O)Oc1ccc(N(CCCl)CCCl)c(Cl)c1)C(=O)O
The series is described as §3. Summed up: as §2

Substrate in series [12]: O=C(O)CC[C@H](NC(=O)Oc1ccc(N(CCCl)CCCl)c(F)c1)C(=O)O
Described as §1. Summed up: as §2

Substrate in series [13]: CC(C)c1cc(OC(=O)N[C@@H](CCC(=O)O)C(=O)O)ccc1N(CCCl)CCCl
Described as §4. The procedure, abridged:
as §2

Substrate in series [14]: O=C(O)CC[C@H](NC(=O)Nc1ccc(N(CCCl)CCCl)c(F)c1)C(=O)O
The series is described as §4. Summed up:
as §2

Substrate in series [15]: O=C(O)CC[C@H](NC(=O)Oc1ccc(N(CCBr)CCBr)cc1)C(=O)O
The series is described as §4. The procedure, abridged:
as §2

Substrate in series [16]: Cc1cc(OC(=O)N[C@@H](CCC(=O)O)C(=O)O)ccc1N(CCCl)CCCl
Described as §4. Summed up:
as §2

Substrate in series [17]: O=C(O)CC[C@H](NC(=O)Nc1ccc(N(CCBr)CCBr)c(F)c1)C(=O)O
Described as §4. Summed up: as §2

Substrate in series [18]: O=C(O)CC[C@H](NC(=O)Nc1ccc(N(CCCl)CCCl)c(Cl)c1)C(=O)O
The description is as §4. The procedure, abridged:
as §2

Substrate in series [19]: O=C(O)CC[C@H](NC(=O)Oc1ccc(N(CCCl)CCCl)cc1Cl)C(=O)O
The series is described as §4. The procedure, abridged: as §2

Substrate in series [20]: N#Cc1cc(NC(=O)N[C@@H](CCC(=O)O)C(=O)O)ccc1N(CCCl)CCCl
The description is as §4. The procedure, abridged:
as §2

Substrate in series [21]: O=C(O)CC[C@H](NC(=O)Oc1ccc(N(CCI)CCI)cc1)C(=O)O
Described as §4. Summed up: as §2

Substrate in series [22]: Cc1cc(N(CCCl)CCCl)ccc1OC(=O)N[C@@H](CCC(=O)O)C(=O)O
The series is described as §4. Summed up:
as §2

Usually half-life stands for how long it takes for the measured level to halve. A word on the IC50: it is the concentration that gives 50% inhibition. The term Km denotes the substrate concentration at which the rate is half of its maximum.

The source made the active and inactive calls. No cut-off for these calls is given here.

`O=C(O)CC[C@H](NC(=O)Oc1ccc(N(CCCl)CCCl)c(F)c1)C(=O)O`: the half-life in [1] stood at 19 min. This molecule also came in with an IC50 in series [2] of 53 µM. Further, in series [3], the k cat result is recorded as “Unstable”. The Ratio result in series [4] is on record as “Unstable”.

As for `O=C(O)CC[C@H](NC(=O)Oc1ccc(N(CCBr)CCBr)c(F)c1)C(=O)O`, the k cat result in series [5] is “Not substrate”. Also, the IC50 in series [2] turned out to be 46.2 µM. Besides, the Ratio result in series [6] was “inactive”.

Take `O=C(O)CC[C@H](NC(=O)Oc1ccc(N(CCI)CCI)cc1)C(=O)O`: in series [2], inhibition was half-maximal at 47.2 µM (IC50). The molecule also displayed a k cat in series [7] of 29.5 s⁻¹. In [8], the Ratio was 14.8.

`O=C(O)CC[C@H](NC(=O)Oc1ccc(N(CCBr)CCBr)cc1)C(=O)O`: in [2], half-maximal inhibition (IC50) was put at 9.4 µM. This molecule also came in with a k cat in series [7] of 60 s⁻¹.

`CC(C)c1cc(OC(=O)N[C@@H](CCC(=O)O)C(=O)O)ccc1N(CCCl)CCCl` registered a half-life in [1] of 2.2 min. The molecule further showed an IC50 in [2] of 36.7 µM. In addition, the k cat in [7] amounted to 12.6 s⁻¹. Also, in series [8], the Ratio is 0.2.

Molecule `O=C(O)CC[C@H](NC(=O)Nc1ccc(N(CCBr)CCBr)c(F)c1)C(=O)O` registered an IC50 in series [2] of 298 µM. In addition, the k cat in series [7] stood at 14.5 s⁻¹. The Ratio in series [8] stood at 2.7.

For the molecule `O=C(O)CC[C@H](NC(=O)Oc1ccc(N(CCCl)CCCl)c(Cl)c1)C(=O)O`, the k cat result in [5] is “Not substrate”. Further, in series [1], the half-life turned out to be 1.7 min. In addition, the IC50 in [2] was 9.4 µM. For the same molecule, the Ratio entry in [6] was “inactive”.

In series [1], `O=C(O)CC[C@H](NC(=O)Oc1ccc(N(CCCl)CCCl)cc1Cl)C(=O)O` showed a half-life of 186 min. The same molecule registered an IC50 in [2] of 86.7 µM. The same molecule displayed a k cat in series [7] of 50.5 s⁻¹. Further, in series [8], the Ratio turned out to be 0.7.

For the molecule `O=C(O)CC[C@H](NC(=O)Nc1ccc(N(CCCl)CCCl)c(Cl)c1)C(=O)O`, in [1], the half-life turned out to be 2.8 min. For the same molecule, in series [2], the midpoint of inhibition, the IC50, lay at 330 µM. Further, the k cat in [7] is 9.4 s⁻¹. Besides, the Ratio in series [8] worked out at 7.8.

The molecule `O=C(O)CC[C@H](NC(=O)Nc1ccc(N(CCCl)CCCl)c(F)c1)C(=O)O` returned a half-life in series [1] of 6.8 min. Moreover, the IC50 in series [2] was more than 500 µM. In addition, in series [7], the k cat is 9.3 s⁻¹. Also, the Ratio in [8] is 3.4.

In the case of `Cc1cc(N(CCCl)CCCl)ccc1OC(=O)N[C@@H](CCC(=O)O)C(=O)O`, the half-life in [1] is 33 min. The molecule also displayed an IC50 in series [2] of 437 µM. The k cat in series [7] stood at 13 s⁻¹. Also, the Ratio in [8] stood at 0.6.

As to `O=C(O)CC[C@H](NC(=O)Oc1ccc(N(CCI)CCI)c(F)c1)C(=O)O`, in series [5], the k cat entry was “Not substrate”. This molecule also gave an IC50 in [2] of 24.5 µM. For the same molecule, the Ratio result in series [6] is “inactive”.

Take `N#Cc1cc(NC(=O)N[C@@H](CCC(=O)O)C(=O)O)ccc1N(CCCl)CCCl`: the half-life in [1] was found to be 61 min. This molecule also showed an IC50 in series [2] of more than 500 µM. The molecule also gave a k cat in series [7] of 8.4 s⁻¹. The Ratio in [8] turned out to be 1.

On to `Cc1cc(OC(=O)N[C@@H](CCC(=O)O)C(=O)O)ccc1N(CCCl)CCCl`, for which the half-life in series [1] came to 1.6 min. The IC50 in series [2] worked out at 116 µM. Besides, in series [7], the k cat was found to be 30 s⁻¹. Further, the Ratio in series [8] came to 2.3.

B1: Carboxypeptidase G2 (Pseudomonas aeruginosa (strain ATCC 15692 / PAO1 / 1C / PRS 101 / LMG12228)), Q9I056 (protein)
chain: T1 sequence (whole entry)
For the molecule B1, the Km entry in [9] was “Not substrate”; in series [10], “Not substrate”; in series [11], “Not substrate”; in [12] it was “Unstable”; in [13], 56 µM; in [14], 2.7 µM. The Km in [15] was 6.2 µM; in series [16] it was 13 µM; in [17], 5.4 µM; in series [18], 1.2 µM; in series [19], 76.5 µM; in series [20], 8.3 µM. Besides, the results for the Km in series [21] and in series [22] were 2 µM and 23.5 µM, respectively.

(Values after ChEMBL document CHEMBL1128221 (J Med Chem, 1995).)
